Source: PubChem BioAssay AID623922 (The Scripps Research Institute Molecular Screening Center, 2012)
Calls of active or inactive are those of the source.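 How the source made its calls: active means residual nuclease activity at or below 52% of the solvent-only control; inactive means the rest.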

What follows are molecules tested against RecBCD enzyme subunit RecC (Escherichia coli (strain K12)) + RecBCD enzyme subunit RecB (Escherichia coli (strain K12)) (UniProt P07648+P08394) (assay: purified RecBCD nuclease inhibitors, late-stage follow-up, counter-screen for AddAB inhibitor project, biochemical, radioactivity readout, 50 µM single dose (AID 623922)). Conditions: [3H] dsDNA nuclease, TCA-soluble radioactivity, at 50 µM, active compounds read low.
RecBCD enzyme subunit RecC (Escherichia coli (strain K12)) + RecBCD enzyme subunit RecB (Escherichia coli (strain K12)), sequence (P07648 whole entry, looked up): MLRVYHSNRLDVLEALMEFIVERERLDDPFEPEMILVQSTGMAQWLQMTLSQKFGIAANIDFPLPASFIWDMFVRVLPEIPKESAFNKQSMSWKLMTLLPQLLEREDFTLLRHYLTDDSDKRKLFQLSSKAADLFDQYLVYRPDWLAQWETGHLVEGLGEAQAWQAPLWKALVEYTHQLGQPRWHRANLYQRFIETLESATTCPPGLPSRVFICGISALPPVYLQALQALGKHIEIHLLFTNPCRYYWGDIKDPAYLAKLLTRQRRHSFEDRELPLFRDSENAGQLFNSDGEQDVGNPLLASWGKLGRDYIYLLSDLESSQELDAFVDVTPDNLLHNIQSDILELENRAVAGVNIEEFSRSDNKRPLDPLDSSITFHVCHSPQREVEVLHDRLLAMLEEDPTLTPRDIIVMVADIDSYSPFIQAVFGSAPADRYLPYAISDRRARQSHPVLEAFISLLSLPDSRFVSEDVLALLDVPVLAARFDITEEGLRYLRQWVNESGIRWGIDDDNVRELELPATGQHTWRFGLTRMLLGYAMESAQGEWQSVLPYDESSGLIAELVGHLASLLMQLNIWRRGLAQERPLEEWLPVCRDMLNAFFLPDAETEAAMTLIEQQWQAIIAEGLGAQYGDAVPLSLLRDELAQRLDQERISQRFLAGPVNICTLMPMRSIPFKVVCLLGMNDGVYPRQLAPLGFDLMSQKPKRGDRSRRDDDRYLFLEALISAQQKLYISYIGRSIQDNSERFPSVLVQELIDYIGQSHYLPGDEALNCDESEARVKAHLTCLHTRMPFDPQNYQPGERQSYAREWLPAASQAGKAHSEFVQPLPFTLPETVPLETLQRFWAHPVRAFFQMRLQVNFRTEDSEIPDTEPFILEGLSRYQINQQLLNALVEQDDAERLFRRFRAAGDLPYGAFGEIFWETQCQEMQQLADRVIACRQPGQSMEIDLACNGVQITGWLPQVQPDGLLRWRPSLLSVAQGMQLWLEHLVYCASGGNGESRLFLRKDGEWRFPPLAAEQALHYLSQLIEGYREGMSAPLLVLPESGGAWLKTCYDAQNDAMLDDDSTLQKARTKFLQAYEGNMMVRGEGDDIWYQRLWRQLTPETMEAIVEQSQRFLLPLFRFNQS
RecBCD enzyme subunit RecC (Escherichia coli (strain K12)) + RecBCD enzyme subunit RecB (Escherichia coli (strain K12)), sequence (P08394 whole entry, looked up): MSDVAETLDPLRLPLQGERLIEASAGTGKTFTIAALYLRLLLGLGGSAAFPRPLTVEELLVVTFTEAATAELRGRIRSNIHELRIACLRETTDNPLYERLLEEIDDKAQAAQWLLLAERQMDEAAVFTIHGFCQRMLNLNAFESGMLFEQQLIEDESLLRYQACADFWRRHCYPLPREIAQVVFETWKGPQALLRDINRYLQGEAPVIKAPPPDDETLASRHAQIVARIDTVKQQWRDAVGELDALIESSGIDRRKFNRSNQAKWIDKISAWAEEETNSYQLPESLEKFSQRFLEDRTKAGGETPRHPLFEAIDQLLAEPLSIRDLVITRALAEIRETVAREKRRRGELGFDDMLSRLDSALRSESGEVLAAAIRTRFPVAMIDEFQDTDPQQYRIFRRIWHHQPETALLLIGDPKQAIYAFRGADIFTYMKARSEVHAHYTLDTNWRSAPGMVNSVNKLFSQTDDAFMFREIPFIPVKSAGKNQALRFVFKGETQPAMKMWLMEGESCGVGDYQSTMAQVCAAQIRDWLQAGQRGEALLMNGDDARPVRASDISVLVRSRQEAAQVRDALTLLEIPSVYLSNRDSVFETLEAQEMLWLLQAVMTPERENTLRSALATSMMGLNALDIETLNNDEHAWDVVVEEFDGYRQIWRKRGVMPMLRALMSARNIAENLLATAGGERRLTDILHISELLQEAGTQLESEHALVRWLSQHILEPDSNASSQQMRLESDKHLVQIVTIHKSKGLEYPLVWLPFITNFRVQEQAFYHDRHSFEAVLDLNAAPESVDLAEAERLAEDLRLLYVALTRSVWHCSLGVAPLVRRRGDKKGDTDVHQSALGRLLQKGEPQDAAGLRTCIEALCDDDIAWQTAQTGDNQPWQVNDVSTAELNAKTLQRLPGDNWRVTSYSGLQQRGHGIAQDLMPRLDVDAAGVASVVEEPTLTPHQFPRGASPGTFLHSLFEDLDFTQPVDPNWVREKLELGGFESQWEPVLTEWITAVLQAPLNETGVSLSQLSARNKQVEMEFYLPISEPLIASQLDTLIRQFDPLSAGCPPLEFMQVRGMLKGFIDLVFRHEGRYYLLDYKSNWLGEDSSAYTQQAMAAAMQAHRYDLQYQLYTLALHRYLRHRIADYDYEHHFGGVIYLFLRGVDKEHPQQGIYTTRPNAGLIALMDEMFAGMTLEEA
Summary of the method: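 Material: purified Escherichia coli RecBCD helicase-nuclease enzyme / Amount: 4.5 nM RecBCD / Medium: pH 8.5, 10 mM MgCl2, 25 µM ATP / Reagent: [3H] T7 dsDNA, 6 µM nucleotides / Incubation: mixing on ice, 20 min reaction at 37 °C / Signal: acid-soluble radioactivity counts / Benchmarks: DMSO control and no-enzyme background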
With `CCn1cc(C(=O)O)c(=O)c2cnc(N3CCN(C(=S)Nc4ccc5c(c4)OCO5)CC3)nc21` the residual nuclease activity was 46%. `CCn1cc(C(=O)O)c(=O)c2cnc(N3CCN(C(=S)NC(C)c4ccccc4)CC3)nc21` (configuration not stated) was tested, and the residual nuclease activity was 27%. With `CCn1cc(C(=O)O)c(=O)c2cnc(N3CCN(C(=S)Nc4ccc(Cl)cc4)CC3)nc21` the residual nuclease activity was 50%. With `CCn1cc(C(=O)O)c(=O)c2cnc(N3CCN(C(=S)NCc4ccccc4)CC3)nc21` the residual nuclease activity was 45%. In the case of `CCn1cc(C(=O)O)c(=O)c2cnc(N3CCN(C(=O)Nc4ccccc4)CC3)nc21`, the residual nuclease activity is reported as 91% (inactive). `CCn1cc(C(=O)O)c(=O)c2cnc(N3CCN(C(=S)Nc4ccccc4)CC3)nc21` was tested, and the residual nuclease activity was 68% (inactive). Molecule `CCn1cc(C(=O)O)c(=O)c2cnc(N3CCN(C(=S)Nc4cccc(C(F)(F)F)c4)CC3)nc21` has a residual nuclease activity of 8%. In the case of `CCn1cc(C(=O)O)c(=O)c2cnc(N3CCN(C(=S)Nc4ccccc4C(F)(F)F)CC3)nc21`, the residual nuclease activity is reported as 43%. In the case of `CCn1cc(C(=O)O)c(=O)c2cnc(N3CCN(C(=S)NC4CC5CCC4C5)CC3)nc21` (configuration not stated), the residual nuclease activity is reported as 75% (inactive). In the case of `CCn1cc(C(=O)O)c(=O)c2cnc(N3CCNCC3)nc21`, the residual nuclease activity is reported as 93% (inactive). Molecule `CCn1cc(C(=O)O)c(=O)c2cnc(N3CCN(C(=S)NC(=O)c4cccc(C)c4)CC3)nc21` has a residual nuclease activity of 47%. `CCn1cc(C(=O)O)c(=O)c2cnc(N3CCN(C(=S)Nc4ccc(F)cc4)CC3)nc21` gave a residual nuclease activity of 51%.
